# Source: PubChem
# Many of the other results were omitted from the sample, so hits are more common in it than they were.
# CHOP inhibitor = inhibitors of CHOP induction in ER stress response; CHO-K1 CHOP-promoter luciferase, tunicamycin-induced, 15-18 h; inhibition, % at 10 µM; 220,000 tested, 3.8% active; AID 2732;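 active means compounds that reduced the stress-induced luciferase reporter signal by more than about 70% of percent inhibition, limit read from the data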;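 further: 0% = tunicamycin plus vehicle and 100% = wells without tunicamycin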
# Dynein cargo inh = blocks dynein driven cargo transport along microtubules | 220,000 tested, 0.47% active | AID 1381 | 3617.4 mouse cells, GR-EGFP nuclear translocation imaging; test concentration mostly 20 µM; stimulated with dexamethasone, 1 µM; active compounds read low | z-score, hits read low;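 active means plate z-score of nuclear minus cytoplasmic receptor signal below a set negative limit, without overly bright fluorescence or cell loss, cut at about -3.5 in these data, passing the limit was not always enough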;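 further: z-score of nuclear minus cytoplasmic ring GR-EGFP intensity difference per well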
#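 medium = tetracycline-free induction medium containing charcoal-stripped FBS | also added = 1.0 µM final dexamethasone stimulus | schedule = 48 h induction, 1 h compound, 30 min dex at 37 °C | technique = fixed, Hoechst-stained cells imaged at 10x for EGFP | measure = GR-EGFP nuclear translocation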
# CHOP UPR activ = apoptotic UPR (CHOP) activation; CHO-CHOP luciferase reporter, luminescence; percent of tunicamycin response over DMSO baseline; activation, % at 10 µM; 330,000 tested, 0.34% active;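 active means at 10 µM dose, activation of 40% or more, normalized to positive control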;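 further: 100% = tunicamycin at 10 µg/mL and 0% = DMSO alone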
#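 System: CHO CHOP reporter cells. Amount: 500 cells per well. Buffer or medium: F12 medium, 10% FBS. Compound dosing: one dose, 10 µM in 0.5% DMSO. Incubation: 6 h compound exposure at 37 °C after overnight seeding. Technique: Steady-Glo luciferase luminescence. Benchmarks: tunicamycin and DMSO controls.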
# T cruzi inh = blocks replication of Trypanosoma cruzi. inhibition, % (test concentration not listed). T. cruzi beta-gal in NIH3T3, luminescence, 90 h. AID 1885. 300,000 tested, 1.4% active;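 active means mean inhibition across valid replicates above about 55%, limit read from the data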;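 further: signal also drops with host cell toxicity which is not excluded here; 0% = plate median of DMSO wells and 100% = zero luminescence signal; higher percent means less beta-gal luminescence so fewer parasites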
#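 System: NIH/3T3 fibroblasts plus reporter T. cruzi. Medium: DMEM plus 2% FBS. Probe or stimulus: 5000 reporter trypomastigotes per well. Compound: single 50 nL compound addition per well in DMSO. Incubation: co-culture of at least 90 h after 3 h attachment. Detection: GalScreen β-gal luminescence, detergent lysis, 60 min. Evaluation: parasite load inhibition, %.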
# UPR XBP1 act = adaptive UPR (XBP1) activation; CHO-XBP1 luciferase reporter, IRE1-XBP1 UPR activation, luminescence; percent of tunicamycin response, DMSO as zero; activation, % at 20 µM; 330,000 tested, 0.33% active; AID 463104;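 active means versus positive control, 20 µM dose yields 30% or more activation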;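 further: 100% = tunicamycin at 10 µg/mL and 0% = DMSO only wells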
#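 Material – CHO cell line with stable XBP1 luciferase reporter · Buffer or medium – F12 plus 10% FBS · Compound – single point, 20 µM final compound, 1% DMSO · Schedule – 16-18 h cell attachment at 37 °C, then 6 h compound exposure · Signal – Steady-Glo luminescence read · Benchmarks – high control tunicamycin 10 µg/mL final, low control DMSO vehicle only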
# Lmaj promast = Leishmania major promastigote growth inhibition; Leishmania major promastigotes, resazurin fluorescence viability; inhibition, % at 10 µM; 200,000 tested, 9% active; in the data active means inhibition above about 50%;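 further: promastigotes grown with compound for 44 hours at 28 °C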
# * marks the source's active call; other numbers are inactive results; . = no result shown.
SMILES,CHOP inhibitor,Dynein cargo inh,CHOP UPR activ,T cruzi inh,UPR XBP1 act,Lmaj promast
Cc1cc(C)n(-c2nc3ccccc3nc2N2CCN(S(=O)(=O)c3ccc(F)c(C)c3)CC2)n1,9.8,-1.58,-2.0,21.0,-1.8,20.1
Cc1csc(NC(=O)c2cccn2C)n1,-3.0,0.366,-0.8,-4.8,-2.6,-0.4
CC1(C)CC(=O)C2=C(C1)Nc1ccccc1NC2c1ccc2c(c1)OCO2 (configuration not stated),1.2,0.105,2.4,11.2,-0.4,51.2*
N#CC1=C(N)N(c2ccc(Oc3ccccc3)cc2)C(=O)C1,28.4,0.634,-1.0,-14.0,2.5,91.4*
Cc1noc(C)c1NC(=O)Nc1ccc2c(c1)C(=O)N([C@@H](C)CO)C[C@@H](C)[C@@H](CN(C)Cc1ccc3c(c1)OCO3)O2,.,.,2.0,.,0.8,.
O=C(NCCN1CCN(C(=O)c2cccc(OC(F)F)c2)CC1)c1cccc(OC(F)F)c1,.,.,1.3,.,-5.0,.
CN1c2ccccc2Oc2nnc(Cl)cc21,27.5,-0.264,-1.1,-5.2,2.9,15.2
CCC1Oc2ccc(C)cc2N(CC(=O)N(Cc2ccncc2)Cc2ccco2)C1=O (configuration not stated),10.4,-1.14,-0.6,19.1,0.1,80.1*
CCc1ccccc1NC(=O)c1ccc(CN2CCC(Cc3ccccc3)CC2)cc1,63.0,-0.132,2.0,42.6,-5.4,79.6*
CCN=C1SC(C(=O)Nc2cccc(C)c2)CC(=O)N1CC (configuration not stated),9.7,-0.888,-0.8,-0.7,-0.8,-6.4
Cc1cc(=O)oc2c(C(=O)/C=C/c3ccccc3)c(O)ccc12,-12.6,-1.14,0.1,-2.4,1.3,51.7*
O=C(C1CCC1)N1CCCc2cc(S(=O)(=O)N3CCN(c4ccccc4)CC3)ccc21,.,.,-0.3,21.3,-2.0,.
CC(C)CCn1c(O)c(N=NC(=O)c2ccco2)c2ccccc21,83.1*,-0.538,1.2,12.0,5.4,-1.1
Cc1ccc(NC(=O)CSc2nnc(Cc3cccn3C)n2-c2ccc(F)cc2)c(C)c1,25.6,-0.141,-0.6,2.7,-1.4,61.6*
CCOC(=O)Oc1ccc(C(=O)OCCCN(C)C)cc1OC,0.2,0.0233,4.1,38.0,-0.9,-1.3
COc1ccc(OC)c(NC(=O)CN(c2ccc(C)cc2)S(=O)(=O)c2c(C)noc2C)c1,-0.6,-0.683,-1.6,15.7,-2.2,74.7*
O=C(COC(=O)CCS(=O)(=O)c1ccccc1)Nc1ccc(N2CCCCC2)cc1,.,.,-0.8,.,-0.8,.
CC(OC(=O)c1ccc(Cl)cc1)C(=O)NCc1ccc2c(c1)OCO2 (configuration not stated),.,.,-1.5,.,0.4,.
CCCCOc1ccc(C(=O)NCC(=O)N2CC(C)OC(C)C2)cc1 (configuration not stated),.,.,-0.3,.,-2.2,.
CCN1CCN(CC(O)COc2ccc3c(c2)CCC3)CC1 (configuration not stated),-13.5,0.772,0.1,8.8,1.1,83.5*
O=C(Cn1cnc(S(=O)(=O)N2CCCC2)c1)Nc1cccc(F)c1,.,.,4.2,12.5,-3.8,.
C=C(C)CN1CCN(S(=O)(=O)c2ccc(C)c(N(C)S(=O)(=O)c3ccc(C)cc3)c2C)CC1,18.3,1.64,1.3,41.8,-3.4,98.3*
CC(C)NCCCCOc1ccc(Br)cc1Cl,-0.7,-0.93,-1.6,29.4,-2.5,99.4*
COc1ccc(-n2nc(C(=O)NCC(=O)NCc3ccc(F)cc3)c3ccccc3c2=O)cc1,.,.,2.2,6.3,-0.5,.
Nc1ccc(-n2c(N)c(C(=O)NCc3ccc4c(c3)OCO4)c3nc4ccccc4nc32)cc1,.,-0.417,5.0,30.3,2.2,-0.4
SMILES,CHOP inhibitor,Dynein cargo inh,CHOP UPR activ,T cruzi inh,UPR XBP1 act,Lmaj promast
CC[C@]12c3[nH]c4cc(-c5ccco5)ccc4c3CCN1C(=O)[C@@H](CC(=O)NC(C)(C)C)C[C@@H]2C(=O)N1CCN(C(=O)C2CC2)CC1,.,.,2.9,.,1.9,.
Nc1c(C(=O)N/N=C/c2ccccc2Cl)oc2nc(-c3ccccc3)cc(-c3ccco3)c12,34.2,-2.78,-0.6,10.1,-3.2,.
COc1ccc(C(=O)NCCCc2nc3ccccc3n2Cc2ccccc2C)cc1OC,8.0,0.0585,0.9,-2.6,0.8,76.8*
COc1ccc2c(c1)c1ncn(CCN3CCNCC3)c(=O)c1n2C,73.5*,0.00716,-1.0,-3.0,-2.5,20.3
Cc1ccc(S(=O)(=O)N(C)c2ccc(C(=O)Nc3c(C)n(C)n(-c4ccccc4)c3=O)cc2)cc1,30.0,-0.554,-0.6,3.1,-2.9,1.4
O=C1N2CCCc3cccc(c32)C12Nc1ccccc1S2 (configuration not stated),21.8,0.155,.,17.3,.,20.7
CNC(=O)c1cc2cc(OC)ccc2n1CCN(Cc1ccccc1)Cc1ccccc1,31.0,0.13,0.6,45.0,-0.1,100.2*
COc1ccccc1C(=O)COC(=O)c1cc(=O)[nH]c2ccccc12,.,.,5.5,-8.7,1.3,.
COCCNC(=O)CN(C(=O)CCC(=O)Nc1ccccn1)c1ccc(C)cc1C,.,.,0.5,-9.8,-0.6,.
NC(=O)c1ccccc1NC(=O)c1ccccc1S(=O)(=O)c1ccccc1[N+](=O)[O-],3.5,1.13,-2.7,4.8,-0.9,64.6*
COc1cccc(/C=C/C(=O)c2ccc(NS(=O)(=O)c3ccc(C)cc3)cc2)c1,15.5,3.6,2.6,10.1,-5.6,99.4*
CCc1ccc(Nc2n[n+](-c3ccccc3)c(-c3c(Cl)cccc3Cl)s2)cc1,.,.,13.8,58.5*,9.9,.
CCOc1ccc(-c2c[n+]3c(n2-c2ccccc2)CCCCC3)cc1,-7.4,0.338,2.1,66.2*,-0.4,100.3*
CCOC(=O)c1n[nH]n(-c2cc(Cl)cc(Cl)c2)c1=O,15.3,-0.884,1.2,-4.1,0.6,.
CN(C)CCCN(C(=O)CCc1ccccc1)c1nc2ccc(Br)cc2s1,53.1,4.15,1.9,49.2,6.4,61.4*
CNC(=S)NNC(=O)c1c(C)nc2cc(C)ccn12,5.6,-0.23,2.3,-9.1,0.1,.
O=C(CN1C2=NCCN2c2ccccc21)C12CC3CC(CC(C3)C1)C2,3.4,2.17,-2.9,9.7,-2.8,100.7*
CC(=O)Nc1ccc(NC(=O)CSc2nc(N)c(NC(=O)c3ccco3)c(=O)[nH]2)cc1,.,.,-0.1,-16.1,-2.2,.
CC(C)=CCN1CCN(CCCn2cccn2)CC1CCO (configuration not stated),17.3,-1.08,0.0,-11.5,1.9,-7.3
CCOC(=O)c1c(CC(C)C)csc1/N=C/C1C(=O)CC(C)(C)CC1=O,71.8*,-0.219,-1.0,-9.9,4.7,-0.8
O=S(=O)(c1ccc(F)cc1)N1CCC(N2CCCCCC2)CC1,33.1,-0.431,-1.4,-13.6,-0.9,98.0*
COc1cc(C(C)=O)ccc1Oc1ncnc2c1cnn2-c1cccc(Cl)c1,50.2,-0.799,4.2,0.6,-0.6,52.0*
CN(C)CCCn1c(N)c(S(=O)(=O)c2ccccc2)c2nc3ccccc3nc21,6.5,-0.14,-1.2,17.6,-2.5,.
